Read-outs that look alike come from different tables or passages of the source.
Key:
[1] = Fluorophore characterization: emission spectra in solvents; format: physicochemical; settings: fluorometer
Method in brief: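 JP-N3 emission spectra were recorded in toluene, acetone, MeOH and H2O. Each spectrum was fitted with a single six-component split pseudo-Voigt curve to give a reference line shape.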

[2] = molecular target: T1, Kv2.1 channels (Rattus norvegicus, UniProt P15387); settings: values for GxTX are from ref [23], cited from earlier work
T1 sequence (P15387 1-857): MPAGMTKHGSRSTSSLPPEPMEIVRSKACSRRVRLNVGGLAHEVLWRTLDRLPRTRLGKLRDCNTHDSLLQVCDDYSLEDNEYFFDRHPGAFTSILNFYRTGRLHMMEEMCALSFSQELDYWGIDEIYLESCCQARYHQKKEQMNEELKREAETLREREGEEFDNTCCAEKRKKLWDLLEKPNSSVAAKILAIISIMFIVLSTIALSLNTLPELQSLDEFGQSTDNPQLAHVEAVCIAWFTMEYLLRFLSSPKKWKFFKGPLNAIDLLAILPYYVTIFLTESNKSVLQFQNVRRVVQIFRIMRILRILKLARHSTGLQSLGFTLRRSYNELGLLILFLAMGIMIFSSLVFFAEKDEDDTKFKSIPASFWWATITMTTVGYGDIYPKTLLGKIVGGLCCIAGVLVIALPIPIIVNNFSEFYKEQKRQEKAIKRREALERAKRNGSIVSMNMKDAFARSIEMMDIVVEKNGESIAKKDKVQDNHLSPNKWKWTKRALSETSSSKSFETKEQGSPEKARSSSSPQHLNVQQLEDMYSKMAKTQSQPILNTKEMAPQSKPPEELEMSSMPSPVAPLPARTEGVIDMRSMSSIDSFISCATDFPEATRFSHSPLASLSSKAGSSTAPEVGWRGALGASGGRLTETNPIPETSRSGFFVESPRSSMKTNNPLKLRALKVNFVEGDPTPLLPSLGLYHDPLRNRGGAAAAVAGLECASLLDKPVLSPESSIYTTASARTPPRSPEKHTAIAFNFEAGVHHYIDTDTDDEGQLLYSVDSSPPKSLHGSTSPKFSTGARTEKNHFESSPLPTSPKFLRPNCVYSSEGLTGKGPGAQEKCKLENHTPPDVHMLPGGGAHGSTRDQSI

[3] = system: Kv2.1 closed state VSD; settings: ref [22], cited from earlier work; for effect on channel opening / gating charge: Kv2.1
[4] = system: mice; settings: injected into mice; no reference or experiment given; cited from earlier work

Molecule	emission peak in MeOH ([1]; 200 nM JP-N3, anhydrous MeOH)	emission peak in hydrocarbon ([1]; 200 nM JP-N3, anhydrous hydrocarbon solvent)	Kd ([2]; 0 mV)	koff ([2]; 0 mV)	kon ([2]; 0 mV)	Kd ([2]; −100 mV)	koff ([2]; −100 mV)	kon ([2]; −100 mV)	effect on channel opening / gating charge [3]	affinity for Kv2.1 closed state VSD relative to its open state [3]	toxicity [4]
[N-]=[N+]=NCc1cc(=O)cc2oc3c4c5c(cc3nc1-2)CCCN5CCC4 [JP-N3, 10-(azidomethyl)-julolidino-phenoxazinone]	640 nm	609 nm	–	–	–	–	–	–	–	–	–
Met35Nle guangxitoxin-1E [GxTX]	–	–	1520 ± 810 nM	38 ± 9 × 10^−3 s^−1	2.5 ± 1.2 × 10^−5 s^−1 nM^−1	2.55 ± 1.01 nM	0.84 ± 0.18 × 10^−3 s^−1	3.30 ± 1.10 × 10^−4 s^−1 nM^−1	inhibiting early, fast gating charge transitions	–	–
guangxitoxin-1E (EGECGGFWWKCGSGKPACCPKYVCSPKWGLCNFPMP; UniProt P84835 1-36, looked up) [GxTX-1E]	–	–	–	–	–	–	–	–	shifting channel opening to more depolarized potentials	5400 fold	no toxicity up to 10 mg/kg

From publication PMC7894042 (ACS chemical neuroscience, 2020)
